In ChEMBL document CHEMBL5316305, “An Empirical Quantitative Structure-Activity Relationship Equation Assists the Discovery of High-Affinity Phosphodiesterase 4D Inhibitors as Leads to PET Radioligands” (J Med Chem, 2023):

Columns and labels:
[1] = Inhibition of PDE4D7 S129D mutant (unknown origin) preincubated for 5 to 10 mins followed by substrate addition and measured for 10 mins by coupled enzyme based fluorescence analysis; set-up: species or system Homo sapiens
Method in brief: (§1)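 Mutationally activated dimeric enzymes: PDE4D7-S129D (PDE4D*) and PDE4B1-S133D (PDE4B*). A real-time coupled enzyme assay measured inhibition instead of a fluorescein-labeled cAMP substrate, because the label prevents UCR2 closure. PDE4B* was used to assess subtype selectivity. The method otherwise followed earlier work.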

[2] = target: T1, 3',5'-cyclic-AMP phosphodiesterase 4B (Homo sapiens, UniProt Q07343, S133D); experiment: Inhibition of PDE4B1 S133D mutant (unknown origin) preincubated for 5 to 10 mins followed by substrate addition and measured for 10 mins by coupled enzyme based fluorescence analysis; method in brief: as §1
[3] = Selectivity index, ratio of IC50 for PDE4B1 S133D mutant (unknown origin) to IC50 for PDE4D7 S129D mutant (unknown origin)
Method in brief: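 B/D ratio is the IC50 against PDE4B1-S133D (PDE4B*) divided by the IC50 against PDE4D7-S129D (PDE4D*). Both IC50s come from the real-time coupled enzyme assay on the mutationally activated dimeric enzymes.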

[4] = target: T1, 3',5'-cyclic-AMP phosphodiesterase 4B; experiment: Inhibition of human PDE4B1 S133D mutant by coupled enzyme based fluorescence analysis; method in brief: as §1
[5] = species on record: Homo sapiens; experiment: Selectivity index, ratio of IC50 for human PDE4B1 S133D mutant to IC50 for human PDE4D7 S129D mutant
[6] = Inhibition of human PDE4D7 S129D mutant by coupled enzyme based fluorescence analysis

T1 sequence (Q07343 whole entry S133D): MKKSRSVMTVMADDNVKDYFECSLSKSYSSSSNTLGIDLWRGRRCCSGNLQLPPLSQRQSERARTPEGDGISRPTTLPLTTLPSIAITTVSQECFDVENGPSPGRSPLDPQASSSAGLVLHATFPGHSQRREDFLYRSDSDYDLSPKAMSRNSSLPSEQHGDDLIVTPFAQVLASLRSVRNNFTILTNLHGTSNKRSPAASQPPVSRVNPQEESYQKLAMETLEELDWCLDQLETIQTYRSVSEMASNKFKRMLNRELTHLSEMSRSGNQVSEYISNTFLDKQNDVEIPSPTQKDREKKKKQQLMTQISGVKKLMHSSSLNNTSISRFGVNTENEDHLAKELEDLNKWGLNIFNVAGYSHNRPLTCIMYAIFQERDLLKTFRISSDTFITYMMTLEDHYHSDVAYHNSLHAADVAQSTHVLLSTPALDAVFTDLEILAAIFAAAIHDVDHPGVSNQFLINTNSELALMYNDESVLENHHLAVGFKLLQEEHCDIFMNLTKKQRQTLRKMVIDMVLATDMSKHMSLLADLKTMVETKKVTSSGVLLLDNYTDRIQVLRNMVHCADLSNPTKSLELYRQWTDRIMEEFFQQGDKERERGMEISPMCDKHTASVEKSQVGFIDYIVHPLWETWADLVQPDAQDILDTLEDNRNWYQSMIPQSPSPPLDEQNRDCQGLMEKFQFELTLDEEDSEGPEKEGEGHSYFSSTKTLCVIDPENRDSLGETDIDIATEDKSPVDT

Structure (SMILES): Fc1ccc(Cc2cn[nH]c2)nc1-c1cccc(Cl)c1
- IC50 [1]: 744 nM
- IC50 [2]: > 10000 nM

Structure (SMILES): COc1cccc(-c2nc(Cc3cn[nH]c3)ccc2OC(F)F)c1
- Ratio IC50 [3]: 193
- IC50 [1]: 2.7 nM
- IC50 [2]: 521 nM

Structure (SMILES): COc1ccc(Cc2cn[nH]c2)nc1-c1cccc(F)c1
- Ratio IC50 [3]: 42
- IC50 [1]: 23.8 nM
- IC50 [2]: 995 nM

Structure (SMILES): COc1cccc(-c2nc(Cn3cccn3)ccc2OC(F)F)c1
- Ratio IC50 [3]: 4
- IC50 [1]: 281 nM
- IC50 [2]: 1060 nM

Structure (SMILES): COc1ccc(Cn2cccn2)nc1-c1cccc(C(F)(F)F)c1
- IC50 [1]: > 10000 nM
- IC50 [2]: > 10000 nM

Structure (SMILES): COc1cccc(-c2nc(Cc3cccnc3)ccc2OC(F)F)c1
- Ratio IC50 [3]: 62
- IC50 [1]: 12.3 nM
- IC50 [2]: 764 nM

Structure (SMILES): COc1ccc(Oc2cn[nH]c2)nc1-c1cccc(OC(F)F)c1
- IC50 [1]: 1550 nM
- IC50 [2]: > 10000 nM

Structure (SMILES): COc1ccc(Nc2cn[nH]c2)nc1-c1cccc(C(F)(F)F)c1
- IC50 [1]: 4310 nM
- IC50 [2]: > 10000 nM

Structure (SMILES): COc1cccc(-c2nc(Cc3cncnc3)ccc2OC(F)F)c1
- Ratio IC50 [3]: 116
- IC50 [1]: 10.2 nM
- IC50 [2]: 1190 nM

Structure (SMILES): FC(F)Oc1cccc(-c2nc(Cc3cn[nH]c3)ccc2OCc2ccccc2)c1
- IC50 [1]: 164 nM
- IC50 [2]: > 10000 nM

Structure (SMILES): COc1cccc(-c2nc(Cn3ncnn3)ccc2OC(F)F)c1
- IC50 [1]: 17 nM
- IC50 [2]: > 10000 nM

Structure (SMILES): COc1cccc(-c2nc(Cn3cnnn3)ccc2OC(F)F)c1
- Ratio IC50 [3]: 28
- IC50 [1]: 23 nM
- IC50 [2]: 646 nM

Structure (SMILES): COc1cccc(-c2nc(Oc3cn[nH]c3)ccc2OC(F)F)c1
- IC50 [1]: 281 nM
- IC50 [2]: > 10000 nM

Structure (SMILES): COc1ccc(Nc2cn[nH]c2)nc1-c1cccc(OC(F)F)c1
- Ratio IC50 [3]: 13
- IC50 [1]: 188 nM
- IC50 [2]: 2500 nM

Structure (SMILES): COc1cccc(-c2nc(Cc3ccncc3)ccc2OC(F)F)c1
- Ratio IC50 [3]: 159
- IC50 [1]: 3.9 nM
- IC50 [2]: 621 nM

Structure (SMILES): FC(F)Oc1cccc(-c2nc(Cc3ccncc3)ccc2OCc2ccccc2)c1
- IC50 [1]: 610 nM
- IC50 [2]: > 7760 nM

Structure (SMILES): COc1cccc(-c2nc(Cn3cnc(C(F)(F)F)n3)ccc2OC(F)F)c1
- IC50 [1]: 743 nM
- IC50 [2]: > 10000 nM

Structure (SMILES): COc1cccc(-c2nc(CNc3cn[nH]c3)ccc2OC(F)F)c1
- Ratio IC50 [3]: 4
- IC50 [1]: 530 nM
- IC50 [2]: 2270 nM

Structure (SMILES): COc1cccc(-c2nc(C(=O)c3cn[nH]c3)ccc2OC(F)F)c1
- Ratio IC50 [3]: 2
- IC50 [1]: 873 nM
- IC50 [2]: 1930 nM

Structure (SMILES): COc1ccc(Cc2cn[nH]c2)nc1-c1cccc(C(F)(F)F)c1
- Ratio IC50 [3]: 42
- IC50 [1]: 186 nM
- IC50 [2]: 7850 nM

Structure (SMILES): COc1cccc(-c2nc(COc3cn[nH]c3)ccc2OC(F)F)c1
- IC50 [1]: 372 nM
- IC50 [2]: > 10000 nM

Structure (SMILES): COc1cccc(-c2nc(Cc3ccc(CCCO)cc3)ccc2OC(F)F)c1
- IC50 [1]: 24 nM
- IC50 [2]: > 10000 nM

Structure (SMILES): COc1ccc(Cn2cccn2)nc1-c1cccc(F)c1
- IC50 [1]: 5530 nM
- IC50 [2]: > 10000 nM

Structure (SMILES): COc1ccc(Cc2cn[nH]c2)nc1-c1cccc(OC(F)(F)F)c1
- Ratio IC50 [3]: 162
- IC50 [1]: 46 nM
- IC50 [2]: 7440 nM

Structure (SMILES): FC(F)Oc1ccc(Cc2cn[nH]c2)nc1-c1cccc(OCc2ccccc2)c1
- Ratio IC50 [3]: 0.61
- IC50 [1]: 446 nM
- IC50 [2]: 274 nM

Structure (SMILES): COc1ccc(Cn2cnc(C(F)(F)F)n2)nc1-c1cccc(OC(F)F)c1
- IC50 [1]: 785 nM
- IC50 [2]: > 10000 nM

Structure (SMILES): COc1ccc(Cc2ccc(CCO)cc2)nc1-c1cccc(OC(F)F)c1
- IC50 [1]: 4 nM
- IC50 [2]: > 10000 nM

Structure (SMILES): COc1cccc(-c2nc(Cn3ccnc3)ccc2OC(F)F)c1
- Ratio IC50 [3]: 242
- IC50 [1]: 2.1 nM
- IC50 [2]: 513 nM

Structure (SMILES): O=[N+]([O-])c1cccc(-c2nc(Cc3cn[nH]c3)ccc2OC(F)F)c1
- Ratio IC50 [3]: 254
- IC50 [1]: 0.36 nM
- IC50 [2]: 91 nM

Structure (SMILES): COc1cccc(-c2nc(Nc3cn[nH]c3)ccc2OC(F)F)c1
- IC50 [1]: 658 nM
- IC50 [2]: > 10000 nM

Structure (SMILES): Fc1cccc(-c2nc(Nc3cn[nH]c3)ccc2OC(F)F)c1
- Ratio IC50 [3]: 13
- IC50 [1]: 136 nM
- IC50 [2]: 1750 nM

Structure (SMILES): COc1ccc(Cn2cccn2)nc1-c1cccc(Cl)c1
- Ratio IC50 [3]: 8
- IC50 [1]: 1150 nM
- IC50 [2]: 9170 nM

Structure (SMILES): COc1ccc(Cn2cncn2)nc1-c1cccc(OC(F)F)c1
- IC50 [1]: 15 nM
- IC50 [2]: > 10000 nM

Structure (SMILES): COc1ccc(Cc2cn[nH]c2)nc1-c1cccc([N+](=O)[O-])c1
- IC50 [4]: 280 nM

Structure (SMILES): COc1ccc(Cn2cnnn2)nc1-c1cccc(OC(F)F)c1
- Ratio IC50 [3]: 81
- IC50 [1]: 16 nM
- IC50 [2]: 1260 nM

Structure (SMILES): FC(F)Oc1cccc(-c2nc(Cn3ccnc3)ccc2OCc2ccccc2)c1
- IC50 [1]: 174 nM
- IC50 [2]: > 10000 nM

Structure (SMILES): COc1ccc(Cc2cn[nH]c2)nc1-c1ccc2nonc2c1
- Ratio IC50 [3]: 57
- IC50 [1]: 13 nM
- IC50 [2]: 730 nM

Structure (SMILES): COc1ccc(Cn2ccnc2)nc1-c1cccc(OC(F)F)c1
- Ratio IC50 [3]: 559
- IC50 [1]: 1.06 nM
- IC50 [2]: 593 nM

Structure (SMILES): Fc1cccc(-c2nc(Cn3ccnc3)ccc2OC(F)F)c1
- Ratio IC50 [3]: 54
- IC50 [1]: 3.7 nM
- logIC50 [1]: 0.57 log(nM)
- IC50 [2]: 198 nM

Structure (SMILES): FC(F)Oc1ccc(Cn2ccnc2)nc1-c1cccc(OCc2ccccc2)c1
- Ratio IC50 [3]: 0.54
- IC50 [1]: 85 nM
- IC50 [2]: 46 nM

Structure (SMILES): Fc1cccc(-c2nc(Oc3cn[nH]c3)ccc2OC(F)F)c1
- Ratio IC50 [3]: 45
- IC50 [1]: 70 nM
- IC50 [2]: 3110 nM

Structure (SMILES): COc1ccc(Cc2cnn(C)c2)nc1-c1cccc(OC(F)F)c1
- Ratio IC50 [3]: 137
- IC50 [1]: 11 nM
- IC50 [2]: 1440 nM

Structure (SMILES): COc1ccc(Cc2cnn(C)c2)nc1-c1cccc(Cl)c1
- Ratio IC50 [5]: 1670
- IC50 [6]: 0.5 nM
- IC50 [4]: 858 nM

Structure (SMILES): O=[N+]([O-])c1cccc(-c2nc(Cn3ccnc3)ccc2OC(F)F)c1
- Ratio IC50 [3]: 270
- IC50 [1]: 0.3 nM
- IC50 [2]: 81 nM

Structure (SMILES): COc1cccc(-c2nc(Cc3cnn(C)c3)ccc2OC(F)F)c1
- Ratio IC50 [3]: 244
- IC50 [1]: 3.5 nM
- IC50 [2]: 853 nM

Structure (SMILES): COc1ccc(Nc2cn[nH]c2)nc1-c1cccc(F)c1
- Ratio IC50 [3]: 5
- IC50 [1]: 529 nM
- IC50 [2]: 2530 nM

Structure (SMILES): COc1cccc(-c2nc(Cc3ccc(CCO)cc3)ccc2OC(F)F)c1
- Ratio IC50 [3]: 581
- IC50 [1]: 6.9 nM
- IC50 [2]: 4000 nM

Structure (SMILES): COc1ccc(Cc2ccncc2)nc1-c1cccc(Cl)c1
- IC50 [4]: 720 nM

Structure (SMILES): COc1ccc(Cc2ccncc2)nc1-c1cccc([N+](=O)[O-])c1
- IC50 [4]: 1120 nM

Structure (SMILES): COc1ccc(Cc2cn[nH]c2)nc1-c1cccc(Cl)c1
- Ratio IC50 [3]: 154
- IC50 [1]: 6 nM
- IC50 [2]: 923 nM

Structure (SMILES): COc1ccc(Nc2cn[nH]c2)nc1-c1cccc(Cl)c1
- Ratio IC50 [3]: 7
- IC50 [1]: 468 nM
- IC50 [2]: 3160 nM

Structure (SMILES): COc1ccc(Cn2ncnn2)nc1-c1cccc(OC(F)F)c1
- IC50 [1]: 21 nM
- IC50 [2]: > 10000 nM

Structure (SMILES): Fc1cccc(-c2nc(Cc3cn[nH]c3)ccc2OC(F)F)c1
- Ratio IC50 [3]: 141
- IC50 [1]: 7.6 nM
- IC50 [2]: 1070 nM

Structure (SMILES): COc1ccc(Cc2ccncc2)nc1-c1cccc(OC(F)F)c1
- Ratio IC50 [3]: 364
- IC50 [1]: 1.8 nM
- logIC50 [1]: 0.26 log(nM)
- IC50 [2]: 665 nM

Structure (SMILES): COc1cccc(-c2nc(Cn3cncn3)ccc2OC(F)F)c1
- IC50 [1]: 42 nM
- IC50 [2]: > 10000 nM

Structure (SMILES): COc1ccc(Oc2cn[nH]c2)nc1-c1cccc(F)c1
- Ratio IC50 [3]: 5
- IC50 [1]: 836 nM
- IC50 [2]: 4540 nM

Structure (SMILES): COc1cccc(-c2nc(Cc3cn[nH]c3)ccc2OC)c1
- Ratio IC50 [3]: 165
- IC50 [1]: 13 nM
- logIC50 [1]: 1.11 log(nM)
- IC50 [2]: 2130 nM

Structure (SMILES): COc1ccc(Cc2cn[nH]c2)nc1-c1cccc(OC(F)F)c1
- Ratio IC50 [3]: 793
- IC50 [1]: 1.4 nM
- IC50 [2]: 1070 nM

Structure (SMILES): FC(F)Oc1ccc(Cc2ccncc2)nc1-c1cccc(OCc2ccccc2)c1
- Ratio IC50 [3]: 0.84
- IC50 [1]: 171 nM
- IC50 [2]: 143 nM

Structure (SMILES): COc1ccc(Oc2cn[nH]c2)nc1-c1cccc(C(F)(F)F)c1
- Ratio IC50 [3]: 0.92
- IC50 [1]: 3540 nM
- IC50 [2]: 3240 nM

Structure (SMILES): COc1ccc(Oc2cn[nH]c2)nc1-c1cccc(Cl)c1
- Ratio IC50 [3]: 14
- IC50 [1]: 306 nM
- IC50 [2]: 4160 nM

Structure (SMILES): COc1ccc(Cc2ccc(CCCO)cc2)nc1-c1cccc(OC(F)F)c1
- IC50 [1]: 16 nM
- IC50 [2]: > 10000 nM
